A selection: hits, their analogues and other compounds. The true share with any hit is near 1.8%.
PTPN22 act – LYP phosphatase activators, primary screen, biochemical, DiFMUP fluorescence, 2 µM; Tyrosine-protein phosphatase non-receptor type 22 (Homo sapiens), Q9Y2R2; recombinant LYP; 0 = plate median, 100 = signal doubled; activation, % at 2 µM; 96,000 compounds, 0.11% hits;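 active = activation at 2 µM above a set limit, the mean plus 5 SD, cut at about 37% in these data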
PTPN22 inh 2 – PTPN22 phosphatase inhibitors, primary screen, biochemical, DiFMUP fluorescence, 2 µM | Tyrosine-protein phosphatase non-receptor type 22 (Homo sapiens), Q9Y2R2 | recombinant LYP catalytic domain | inhibition, % at 2 µM | 96,000 compounds, 0.21% hits | AID 640, 2007;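 active = inhibition at 2 µM at or above a set limit, the screen mean plus 3 SD, cut at about 24% in these data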
HIV Rev-RRE inh – HIV-1 Rev-RRE binding inhibitors, primary screen, biochemical, FRET, protein-RNA interaction; Rev peptide-RRE RNA binding; inhibition, % at 8 µM; 97,000 compounds, 0.79% hits; AID 704, 2007;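 active = inhibition above the screen-wide mean plus 3 SD, cut at about 35% in these data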
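Test system: labelled RRE RNA duplex and labelled Rev peptide. Times: 5 min compound–RNA preincubation, then 15 min with peptide, 25 °C. Doses: single-dose 8 µM. Measured by: FRET, excitation 480 nm, emission 540 nm donor and 671 nm acceptor. Measure: % inhibition of FRET ratio versus controls.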
PLK1 kinase inh – human PLK1 kinase inhibitors, primary screen, biochemical, TR-FRET | Serine/threonine-protein kinase PLK1 (Homo sapiens), P53350 | recombinant PLK1 kinase, TR-FRET peptide phosphorylation | inhibition, % at 10 µM | 97,000 compounds, 0.53% hits | AID 619, 2007;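 active = inhibition of 50% or more in the single-concentration screen; inactive = inhibition below 50%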
Plk1 PBD FP – Plk1 polo box domain binding inhibitors, primary screen, biochemical, fluorescence polarization. 97,000 compounds, 0.13% hits. inhibition, %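 (tested at about 20 µM)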. Plk1 PBD phosphopeptide binding; in the data active = inhibition above about 34%, passing the limit was not always enough
EphB4 antag – EphB4-ephrin-B2 interaction antagonists, primary screen, biochemical, TNYL-RAW peptide probe, fluorescence polarization | Ephrin type-B receptor 4 (Homo sapiens), P54760 | EphB4 LBD / TNYL-RAW-Alexa532 peptide | inhibition, % at 7 µM | 97,000 compounds, 0.15% hits;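 active = inhibition above the screen-wide mean inhibition plus 3 SD, cut at about 15% in these data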
Each line names hits and unclear results; the compound was inactive in the other large screens; [ ] = dose if it differs, or a comment.

COc1cc(C2C(C#N)=C(N)OC3=C2C(=O)CCC3)c([N+](=O)[O-])cc1OC (stereo not drawn)	HIV Rev-RRE inh 48
O=C(CSc1nnc(-c2ccc(Cl)s2)o1)N1CCCc2ccccc21	PTPN22 inh 2 24.5
COC(=O)C1=C(N)Oc2cc(N(C)C)ccc2C1c1ccccc1OC (stereo not drawn)	HIV Rev-RRE inh 37
CCN(C(=O)Cc1ccc(Br)cc1)C1CCCCC1	none
O=c1[nH]c(Cc2ccccc2)nc2scc(-c3ccccc3)c12	none
Cc1ccc(-c2noc(CN(C(=O)C34CC5CC(CC(C5)C3)C4)C(C)C)n2)cc1	none
COc1cc(/C=c2\sc3nc(-c4ccncc4)nn3c2=O)ccc1OC(C)=O	none
O=C(CSc1cn(CCNC(=O)c2ccccc2)c2ccccc12)NCc1ccco1	PLK1 kinase inh 67.3 (no result: PTPN22 act, PTPN22 inh 2)
O=C(Cn1c2ccccc2c(=O)c2ccccc21)N/N=C/c1cc([N+](=O)[O-])ccc1N1CCCCCC1	PTPN22 inh 2 27.5
O=C1NC(c2ccco2)Nc2sc3c(c21)CCN(Cc1ccccc1)C3 (stereo not drawn)	HIV Rev-RRE inh 70.3
CCOC(=O)C1=C(CSc2nc(C)cc(C)c2C#N)OC(N)=C(C#N)C1c1ccccc1 (stereo not drawn)	none
c1ccc(CNc2ncnc3nc[nH]c23)cc1	none
CCN(CC)c1ccc2cc(-c3nnc(-c4ccc(Br)cc4)o3)c(=O)oc2c1	HIV Rev-RRE inh 140[fluorescence artefact?]
O=C(Nc1nc(-c2ccccn2)cs1)c1ncc(Cl)c(Cl)c1Cl	PTPN22 inh 2 27.0
O=c1[nH]n(-c2cccc3cccnc23)c(=O)c2ccccc12	none
CCOC(=O)N1CCN(C(=O)C2CCN(Cc3nc(-c4ccccc4C)oc3C)CC2)CC1	PLK1 kinase inh 68 (no result: PTPN22 act, PTPN22 inh 2)
C=CCOc1cccc(C2C(C(=O)c3ccco3)=C(O)C(=O)N2CCN(CC)CC)c1 (stereo not drawn)	PLK1 kinase inh 52.5
O=C(Nc1nc2n(n1)C(c1ccc(Cl)cc1)CC(c1ccc(Cl)cc1)N2)c1ccco1 (stereo not drawn)	EphB4 antag 20.7
O=C(CSc1nnc(-c2ccc(Cl)s2)o1)N1CCc2ccccc21	none
O=C1c2ccccc2C(=O)N1CCN1CCCCC1	none
Cc1noc(C)c1C(=O)Nc1ccc(F)cc1F	none
Cc1nnc(SCC(=O)N(Cc2ccccc2)C(C)C)n1-c1ccccc1	none
Nc1c(C(=O)Nc2ccccc2F)sc2nc(Cc3ccccc3)cc(C(F)(F)F)c12	HIV Rev-RRE inh 82[fluorescence artefact?]
CN(C)CCCNc1ncnc2c1cnn2-c1ccccc1	PLK1 kinase inh 67
O=C(Nc1nc2n(n1)C(c1ccccc1)C=C(c1ccccc1)N2)c1ccco1 (stereo not drawn)	HIV Rev-RRE inh 45.6
CCn1nccc1C(=O)Nc1ccc(Cl)cn1	none
CCOC(=O)C1CCC2(CC1)C(C#N)=C(N)Oc1n[nH]c(C)c12 (stereo not drawn)	PLK1 kinase inh 69.9
COC(=O)C1=NN(c2ccc(C)cc2)C2(S1)SC(C(C)=O)=C(C)N2c1ccccc1 (stereo not drawn)	HIV Rev-RRE inh 37
CCCCc1ccc(Nc2ncnc3nc[nH]c23)cc1	none
Cc1[nH]nc(-c2ccc(O)c(C)c2O)c1-c1cnn(-c2ccccc2)c1	none
Cc1ccc2cc3c(N)c(C(=O)N4CC(=O)Nc5ccccc54)sc3nc2c1	HIV Rev-RRE inh 67.1
Cc1ccc(CNc2ccc(N3CCOCC3)cc2)s1	none
Cc1ccc(C(C)C)c(OCC(=O)c2c(O)c3ccccc3oc2=O)c1	none
Cc1c2cc(O)c(=O)cc-2oc2cc(O)c(O)cc12	PTPN22 inh 2 94, HIV Rev-RRE inh 140[fluorescence artefact?], Plk1 PBD FP 130, EphB4 antag 49[fluorescence artefact?]
Cc1[nH]n(-c2ccccc2)c(=O)c1Sc1ccc(Cl)cc1	none
COC(=O)C1=C(N)Oc2cc(C)n(CC3CCCO3)c(=O)c2C1c1ccccc1OC (stereo not drawn)	none
CN1CCc2c(sc3c2C(=O)NC(c2ccco2)N3)C1 (stereo not drawn)	none
COC(=O)c1ccc(C2Nc3ccc(/C(C)=N/NC(=O)C(OC)c4ccccc4)cc3C3C=CCC32)cc1 (stereo not drawn)	none
CCCCCCCCCCSc1n[nH]c(NC(C)=O)n1	none
CCN1CC2=C(OC(N)=C(C#N)C2c2cccs2)/C(=C/c2cccs2)C1 (stereo not drawn)	HIV Rev-RRE inh 42

Source: PubChem BioAssay (several laboratories)
